Assays:
[1] = Inhibition of gamma-secretase expressed in african green monkey CV1 cells coexpressing Gal4 DNA-binding/transactivation domain assessed as inhibition of notch processing by luciferase reporter assay; format: cell-based; conditions: CV-1
Gamma-secretase [2] = assay: Inhibition of gamma-secretase in human SHSY5Y cells expressing human recombinant APP assessed as amyloid beta40 formation by ELISA; format: cell-based; conditions: sh-sy5y; in the assay text read “amyloid beta42 formation” for “amyloid beta40 formation”
Procedure, shortened: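 SH-SY5Y cells overexpressing human APP Swedish variant exposed to compound for 48 h; Aβ40 (and Aβ42) in the cell medium quantified by ELISA, either Meso Scale Discovery or AlphaLISA format. Compounds also cross-screened for inhibition of Notch processing.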

Gamma-secretase [3] = assay: Inhibition of gamma-secretase in human SHSY5Y cells expressing human recombinant APP assessed as amyloid beta42 formation by ELISA; format: cell-based; conditions: sh-sy5y; in the assay text read “amyloid beta40 formation” for “amyloid beta42 formation”
Procedure, shortened: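 SH-SY5Y cells overexpressing human APP Swedish variant were incubated with compound for 48 h. Secreted Aβ42 and Aβ40 were measured by immunoassay (MSD electrochemiluminescence or AlphaLISA).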

CV-1 = assay: Inhibition of gamma-secretase expressed in african green monkey CV1 cells coexpressing Gal4 DNA-binding/transactivation domain assessed as inhibition of notch processing by luciferase reporter assay at 20 uM; format: cell-based
[4] = target: T1, Gamma-secretase (Homo sapiens) (UniProt Q96BI3+Q9NZ42+Q8WW43+P49768+Q92542+P49810); assay: Inhibition of gamma-secretase in human SHSY5Y cells expressing human recombinant APP assessed as amyloid beta40 formation at 20 uM by ELISA; conditions: SH-SY5Y
SH-SY5Y = assay: Cytotoxicity against human SH-SY5Y cells after 24 hrs by WST1 assay; format: cell-based
[5] = target: T1, Gamma-secretase (Homo sapiens); assay: (§1) Inhibition of gamma-secretase in human SHSY5Y cells expressing human recombinant APP assessed as decrease in Abeta42 level after 24 hrs by DELFIA; format: cell-based; conditions: SH-SY5Y
Gamma-secretase [6] = assay: as §1; format: cell-based; conditions: sh-sy5y
Gamma-secretase [7] = assay: Inhibition of gamma-secretase in human SHSY5Y cells expressing human recombinant APP assessed as effect on Abeta40 level after 24 hrs by DELFIA; format: cell-based; conditions: sh-sy5y
Gamma-secretase [8] = assay: Inhibition of gamma-secretase in human SHSY5Y cells expressing human recombinant APP assessed as decrease in total Abeta level after 24 hrs by DELFIA; format: cell-based; conditions: sh-sy5y
[9] = target: T1, Gamma-secretase (Homo sapiens); assay: (§2) Inhibition of gamma-secretase in human SHSY5Y cells expressing human recombinant APP assessed as increase in Abeta38 level after 24 hrs by DELFIA; format: cell-based; conditions: SH-SY5Y
Gamma-secretase [10] = assay: as §2; format: cell-based; conditions: sh-sy5y
[11] = Volume of distribution at steady state in dog at 1 mg/kg, iv and 1 mg/kg, po; format: ADME, organism-based, Canis lupus familiaris; conditions: in vivo, read-out: Vdss
Procedure, shortened: (§3)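 Dog PK: iv and oral doses each 1 mg/kg; data from a single animal. Oral bioavailability was measured with the sodium salt in 1% methylcellulose vehicle.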

[12] = Oral bioavailability in rat at 2 mg/kg; format: ADME, organism-based; conditions: in vivo
Procedure, shortened: (§4)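 Rat PK: iv 1 mg/kg paired with oral 3 mg/kg or 2 mg/kg; values are the mean from three animals. Oral bioavailability was measured with the sodium salt in 1% methylcellulose vehicle.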

[13] = Half life in dog at 1 mg/kg, iv and 1 mg/kg, po; format: ADME, organism-based, Canis lupus familiaris; conditions: in vivo; procedure, shortened: as §3
[14] = Oral bioavailability in dog at 1 mg/kg; format: ADME, organism-based, Canis lupus familiaris; conditions: in vivo; procedure, shortened: as §3
[15] = Volume of distribution at steady state in rat at 1 mg/kg, iv and 2 mg/kg, po; format: ADME, organism-based; conditions: in vivo, read-out: Vdss; procedure, shortened: as §4
[16] = Half life in rat at 1 mg/kg, iv and 2 mg/kg, po; format: ADME, organism-based; conditions: in vivo; procedure, shortened: as §4
[17] = Clearance in dog blood at 1 mg/kg, iv and 1 mg/kg, po; format: ADME, organism-based, Canis lupus familiaris; procedure, shortened: as §3
[18] = Clearance in rat blood at 1 mg/kg, iv and 2 mg/kg, po; format: ADME, organism-based; procedure, shortened: as §4

SMILES	IC50 [1] [µM]	pIC50 (Gamma-secretase [2])	pIC50 (Gamma-secretase [3])	inhibition (CV-1) [%]	inhibition [4] [%]	also measured
CC(C)CC[C@H](c1cnc(C(F)(F)F)cn1)N1CC[C@@H](CC(=O)[O-])C[C@H]1c1ccc(C(F)(F)F)cc1.[Na+]	> 20	6.4	4.7	21		
O=C(O)Cc1ccc(-c2ccc(C(F)(F)F)cc2)c(-c2ccc(C(F)(F)F)cc2)c1	> 20	5.7	< 4.7	23	13	IC50 (SH-SY5Y): > 100 µM; Activity [5]: Dose-dependent effect; pIC50 (Gamma-secretase [6]): 5.7; pIC50 (Gamma-secretase [7]): < 4; pIC50 (Gamma-secretase [8]): < 4; Activity [9]: Dose-dependent effect; pEC50 (Gamma-secretase [10]): 5.1
CCCCC[C@H](c1ccc(C(F)(F)F)nc1)N1CC[C@@H](CC(=O)[O-])C[C@H]1c1ccc(C(F)(F)F)cc1.[Na+]	15.8	5.9	5.1			
CCCC[C@H](c1ccc(C(F)(F)F)nc1)N1CC[C@@H](CC(=O)[O-])C[C@H]1c1ccc(C(F)(F)F)cc1.[Na+]	> 20	6.2	4.8	33		IC50 (SH-SY5Y): > 100 µM; Activity [5]: Dose-dependent effect; pIC50 (Gamma-secretase [6]): 6; pIC50 (Gamma-secretase [7]): 4.4; pIC50 (Gamma-secretase [8]): < 4; Activity [9]: Dose-dependent effect; pEC50 (Gamma-secretase [10]): 5.5
CC(C)CC[C@H](c1ccc(C(F)(F)F)nn1)N1CC[C@@H](CC(=O)[O-])C[C@H]1c1ccc(C(F)(F)F)cc1.[Na+]	> 20	5.9	4.6	17		
O=C([O-])C[C@@H]1CCN([C@H](CCc2ccccc2)c2ccc(C(F)(F)F)nc2)[C@H](c2ccc(C(F)(F)F)cc2)C1.[Na+]	> 20	5.7	< 4.7	32	40	
COCCC[C@H](c1ccc(C(F)(F)F)nc1)N1CC[C@@H](CC(=O)[O-])C[C@H]1c1ccc(C(F)(F)F)cc1.[Na+]	> 20	5	4.5	10		
CC[C@H](c1ccc(C(F)(F)F)nc1)N1CC[C@@H](CC(=O)[O-])C[C@H]1c1ccc(C(F)(F)F)cc1.[Na+]	> 20	5	< 4.7	10	20	
CC(C)CC[C@H](c1ccc(C2CC2)nc1)N1CC[C@@H](CC(=O)[O-])C[C@H]1c1ccc(C(F)(F)F)cc1.[Na+]	> 20	6.2	< 4.7	15	31	
O=C([O-])C[C@@H]1CCN([C@H](CC2CCC2)c2ccc(C(F)(F)F)nc2)[C@H](c2ccc(C(F)(F)F)cc2)C1.[Na+]	> 20	6.6	5.5	17		
CC(C)CC[C@H](c1ccc(C(F)(F)F)cn1)N1CC[C@@H](CC(=O)[O-])C[C@H]1c1ccc(C(F)(F)F)cc1.[Na+]	12.6	6.5	4.9			
CCC[C@@H](C(=O)O)c1cc(OCc2ccccc2)cc(-c2ccc(C(F)(F)F)cc2)c1	> 20		<= 4.8	20	32	IC50 (Gamma-secretase [2]): 3.98 µM; IC50 (SH-SY5Y): > 100 µM; Activity [5]: Dose-dependent effect; pIC50 (Gamma-secretase [6]): 5.8; pIC50 (Gamma-secretase [7]): < 4; pIC50 (Gamma-secretase [8]): < 4; Activity [9]: Dose-dependent effect; pEC50 (Gamma-secretase [10]): 5.9
CC(C)[C@H](O)C(=O)N[C@@H](C)C(=O)N[C@@H]1C(=O)N(C)CCc2ccccc21 [SEMAGACESTAT]	0.316	7.4	7.4			IC50 (SH-SY5Y): > 100 µM; Activity [5]: Dose-dependent effect; pIC50 (Gamma-secretase [6]): 6.9; pIC50 (Gamma-secretase [7]): 6.7; pIC50 (Gamma-secretase [8]): 7; Activity [9]: Dose-dependent effect; pEC50 (Gamma-secretase [10]): 6.9
CC(C)CC[C@H](c1ncc(C(F)(F)F)cn1)N1CC[C@@H](CC(=O)[O-])C[C@H]1c1ccc(C(F)(F)F)cc1.[Na+]	25.1	6.1	< 4.7		17	Vd [11]: 1.2 L/kg; bioavailability [12]: 95%; half-life [13]: 186 min; bioavailability [14]: > 100%; Vd [15]: 3 L/kg; half-life [16]: 180 min; clearance [17]: 5 mL/min/kg; clearance [18]: 9 mL/min/kg
CC(C)C[C@H](c1ccc(C(F)(F)F)nc1)N1CC[C@@H](CC(=O)[O-])C[C@H]1c1ccc(C(F)(F)F)cc1.[Na+]	> 20	6.2	4.5	25		
O=C([O-])C[C@@H]1CCN([C@@H](c2ccc(C(F)(F)F)nc2)C2CC2)[C@H](c2ccc(C(F)(F)F)cc2)C1.[Na+]	> 20	5.1	4.3	23		IC50 (SH-SY5Y): > 100 µM; Activity [5]: Dose-dependent effect; pIC50 (Gamma-secretase [6]): 6; pIC50 (Gamma-secretase [7]): < 4; pIC50 (Gamma-secretase [8]): < 4; Activity [9]: Dose-dependent effect; pEC50 (Gamma-secretase [10]): 5
CC(C)CC[C@H](c1ccnc(C(F)(F)F)n1)N1CC[C@@H](CC(=O)[O-])C[C@H]1c1ccc(C(F)(F)F)cc1.[Na+]	3.98	6.4	4.9			
CC(C)[C@H](c1ccc(C(F)(F)F)nc1)N1CC[C@@H](CC(=O)[O-])C[C@H]1c1ccc(C(F)(F)F)cc1.[Na+]	> 20	5.4	< 4.7	21	24	IC50 (SH-SY5Y): > 100 µM; Activity [5]: Dose-dependent effect; pIC50 (Gamma-secretase [6]): 6; pIC50 (Gamma-secretase [7]): < 4; pIC50 (Gamma-secretase [8]): < 4; Activity [9]: Dose-dependent effect; pEC50 (Gamma-secretase [10]): 5
CC(C)CC[C@H](c1cnc(C(F)(F)F)nc1)N1CC[C@@H](CC(=O)[O-])C[C@H]1c1ccc(C(F)(F)F)cc1.[Na+]	20	6.4	4.7			
O=C([O-])C[C@@H]1CCN([C@@H](c2ccc(C(F)(F)F)nc2)C2CCCCC2)[C@H](c2ccc(C(F)(F)F)cc2)C1.[Na+]		5.4	4.6			
O=C([O-])C[C@@H]1CCN([C@H](Cc2ccccc2)c2ccc(C(F)(F)F)nc2)[C@H](c2ccc(C(F)(F)F)cc2)C1.[Na+]	> 20	5.8	5	34		
CC(C)CC[C@H](c1ncc(C(C)C)cn1)N1CC[C@@H](CC(=O)[O-])C[C@H]1c1ccc(C(F)(F)F)cc1.[Na+]	> 20	6.1	< 4.7	27	22	
Cc1cccc([C@@H](CCC(C)C)N2CC[C@@H](CC(=O)[O-])C[C@H]2c2ccc(C(F)(F)F)cc2)n1.[Na+]	> 20	5.9	4.8	4		
O=C([O-])C[C@@H]1CCN([C@H](c2ccc(C(F)(F)F)cc2)c2ccc(C(F)(F)F)nc2)[C@H](c2ccc(C(F)(F)F)cc2)C1.[Na+]	7.94	5.9	<= 4.8		33	
CCCCCC[C@H](c1ccc(C(F)(F)F)nc1)N1CC[C@@H](CC(=O)[O-])C[C@H]1c1ccc(C(F)(F)F)cc1.[Na+]	5.01	6.3	4.8			IC50 (SH-SY5Y): > 100 µM; Activity [5]: Dose-dependent effect; pIC50 (Gamma-secretase [6]): 6; pIC50 (Gamma-secretase [7]): 4.6; pIC50 (Gamma-secretase [8]): 4; Activity [9]: Dose-dependent effect; pEC50 (Gamma-secretase [10]): 6.3

From ChEMBL document CHEMBL1159115, “Piperidine-derived gamma-secretase modulators” (Bioorg Med Chem Lett, 2010)
